Test results taken from paper PMC11995402 (ACS infectious diseases, 2025).
Values after ≈ are worked out from the molar mass of the structure shown. Like-named read-outs stand apart in the source and are kept apart here.

How the values were obtained:
T. muris [1] = experiment: adult whipworm whole-worm motility inhibition assay; format: cell-based, Trichuris muris; conditions: for IC50: motility
A. ceylanicum [2] = experiment: adult hookworm whole-worm motility inhibition assay; format: cell-based, Ancylostoma ceylanicum; conditions: motility
PIM-3 = PIM-3 (Homo sapiens, UniProt Q86V86); experiment: SelectScreen kinase panel, PIM-3; format: biochemical; conditions: 500 nM
AAK1 = AAK1 (Homo sapiens, UniProt Q2M2I8); experiment: SelectScreen kinase panel, AAK1; format: biochemical; conditions: 500 nM
Sequence of AAK1 (Q2M2I8 whole entry): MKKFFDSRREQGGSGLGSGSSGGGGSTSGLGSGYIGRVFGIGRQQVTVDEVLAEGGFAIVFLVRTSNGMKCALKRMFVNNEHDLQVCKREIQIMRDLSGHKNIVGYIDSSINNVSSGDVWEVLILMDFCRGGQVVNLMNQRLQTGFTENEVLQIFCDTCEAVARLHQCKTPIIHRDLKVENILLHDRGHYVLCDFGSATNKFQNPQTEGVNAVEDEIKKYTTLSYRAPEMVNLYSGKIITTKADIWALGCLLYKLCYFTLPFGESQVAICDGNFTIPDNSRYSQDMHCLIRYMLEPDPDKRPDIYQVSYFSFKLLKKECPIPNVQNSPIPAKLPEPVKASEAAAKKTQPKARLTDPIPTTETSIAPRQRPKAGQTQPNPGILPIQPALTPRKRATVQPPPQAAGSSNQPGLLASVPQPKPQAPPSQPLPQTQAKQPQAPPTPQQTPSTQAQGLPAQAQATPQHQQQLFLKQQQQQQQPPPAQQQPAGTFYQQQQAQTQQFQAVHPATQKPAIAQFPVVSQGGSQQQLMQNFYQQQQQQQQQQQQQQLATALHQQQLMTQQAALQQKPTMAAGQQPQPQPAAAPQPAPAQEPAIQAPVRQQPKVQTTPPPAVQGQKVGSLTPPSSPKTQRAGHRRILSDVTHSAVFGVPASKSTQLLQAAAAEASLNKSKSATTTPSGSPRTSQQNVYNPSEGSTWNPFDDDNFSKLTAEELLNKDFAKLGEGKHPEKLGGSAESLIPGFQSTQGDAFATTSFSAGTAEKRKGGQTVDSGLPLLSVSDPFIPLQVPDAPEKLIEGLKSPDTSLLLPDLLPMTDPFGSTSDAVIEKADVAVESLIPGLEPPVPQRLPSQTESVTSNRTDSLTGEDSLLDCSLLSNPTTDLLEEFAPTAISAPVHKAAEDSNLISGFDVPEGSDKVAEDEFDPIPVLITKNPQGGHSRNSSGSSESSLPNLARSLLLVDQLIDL

MYLK4 = target: T1, MYLK4 (Homo sapiens, UniProt Q86YV6); experiment: SelectScreen kinase panel, MYLK4; format: biochemical; conditions: 500 nM
T1 sequence (Q86YV6 1-388): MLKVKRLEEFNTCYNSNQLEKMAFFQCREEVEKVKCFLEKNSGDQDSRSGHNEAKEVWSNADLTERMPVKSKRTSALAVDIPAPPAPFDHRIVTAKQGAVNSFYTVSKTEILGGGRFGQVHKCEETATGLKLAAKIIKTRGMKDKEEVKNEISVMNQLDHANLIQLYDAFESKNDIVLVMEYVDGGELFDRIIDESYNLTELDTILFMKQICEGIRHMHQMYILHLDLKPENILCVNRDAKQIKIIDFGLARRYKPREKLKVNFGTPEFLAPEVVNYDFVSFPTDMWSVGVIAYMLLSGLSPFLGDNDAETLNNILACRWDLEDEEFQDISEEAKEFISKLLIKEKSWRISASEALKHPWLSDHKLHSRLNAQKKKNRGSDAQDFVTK

STK17A = target: T2, STK17A (Homo sapiens, UniProt Q9UEE5); experiment: SelectScreen kinase panel, STK17A; format: biochemical; conditions: 500 nM
T2 sequence (Q9UEE5 1-414): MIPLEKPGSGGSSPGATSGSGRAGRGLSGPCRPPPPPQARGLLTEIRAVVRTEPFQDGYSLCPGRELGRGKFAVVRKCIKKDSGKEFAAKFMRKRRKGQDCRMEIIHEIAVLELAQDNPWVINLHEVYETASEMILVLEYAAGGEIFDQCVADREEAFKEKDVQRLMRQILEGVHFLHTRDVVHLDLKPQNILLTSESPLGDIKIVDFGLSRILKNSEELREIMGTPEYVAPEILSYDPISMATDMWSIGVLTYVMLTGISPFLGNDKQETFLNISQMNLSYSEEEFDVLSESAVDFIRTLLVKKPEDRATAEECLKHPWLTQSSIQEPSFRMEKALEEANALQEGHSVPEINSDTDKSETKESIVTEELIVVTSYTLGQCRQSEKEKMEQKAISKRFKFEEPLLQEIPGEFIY

GSG2 (haspin) = target: T3, GSG2 (haspin) (Homo sapiens, UniProt Q8TF76); experiment: SelectScreen kinase panel, GSG2; format: biochemical; conditions: 500 nM
T3 sequence (Q8TF76 1-798): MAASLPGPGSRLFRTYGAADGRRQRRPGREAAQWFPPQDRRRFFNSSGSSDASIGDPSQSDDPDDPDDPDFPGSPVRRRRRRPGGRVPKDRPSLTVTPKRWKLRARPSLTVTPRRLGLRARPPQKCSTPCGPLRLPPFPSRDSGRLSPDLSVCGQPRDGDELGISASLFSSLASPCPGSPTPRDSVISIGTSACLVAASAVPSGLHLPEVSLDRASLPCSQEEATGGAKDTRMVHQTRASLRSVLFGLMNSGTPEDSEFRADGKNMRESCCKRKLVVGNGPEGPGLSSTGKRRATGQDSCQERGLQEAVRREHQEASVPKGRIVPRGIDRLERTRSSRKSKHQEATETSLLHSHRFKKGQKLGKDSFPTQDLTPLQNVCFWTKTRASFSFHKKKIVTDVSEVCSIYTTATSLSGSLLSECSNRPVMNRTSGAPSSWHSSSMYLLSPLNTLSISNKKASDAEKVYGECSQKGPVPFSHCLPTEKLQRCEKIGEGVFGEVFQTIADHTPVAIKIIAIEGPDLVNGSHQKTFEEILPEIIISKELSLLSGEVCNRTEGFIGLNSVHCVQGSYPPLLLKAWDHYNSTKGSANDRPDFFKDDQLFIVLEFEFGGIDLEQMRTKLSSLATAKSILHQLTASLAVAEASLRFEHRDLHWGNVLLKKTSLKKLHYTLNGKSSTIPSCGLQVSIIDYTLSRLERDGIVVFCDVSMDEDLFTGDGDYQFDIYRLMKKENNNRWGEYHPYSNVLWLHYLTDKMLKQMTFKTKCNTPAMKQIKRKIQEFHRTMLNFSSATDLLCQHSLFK

MAPK15 (ERK7) = target: T4, MAPK15 (ERK7) (Homo sapiens, UniProt Q8TD08); experiment: SelectScreen kinase panel, MAPK15; format: biochemical; conditions: 500 nM
T4 sequence (Q8TD08 1-544): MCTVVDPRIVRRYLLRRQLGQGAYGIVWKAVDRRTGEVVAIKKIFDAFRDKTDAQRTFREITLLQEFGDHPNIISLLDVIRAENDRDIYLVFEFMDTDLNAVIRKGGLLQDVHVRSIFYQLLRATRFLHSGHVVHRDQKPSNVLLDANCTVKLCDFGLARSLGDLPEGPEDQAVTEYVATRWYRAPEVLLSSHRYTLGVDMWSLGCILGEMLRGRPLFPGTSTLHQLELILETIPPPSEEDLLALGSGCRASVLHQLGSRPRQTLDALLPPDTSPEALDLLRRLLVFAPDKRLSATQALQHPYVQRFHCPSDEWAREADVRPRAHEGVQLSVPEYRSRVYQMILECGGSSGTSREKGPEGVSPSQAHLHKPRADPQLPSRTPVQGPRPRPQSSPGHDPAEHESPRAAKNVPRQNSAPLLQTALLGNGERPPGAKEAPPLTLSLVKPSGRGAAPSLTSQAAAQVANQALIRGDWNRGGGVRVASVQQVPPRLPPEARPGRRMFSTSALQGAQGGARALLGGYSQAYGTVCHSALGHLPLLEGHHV

[3] = kinetic solubility in simulated gastric and intestinal fluid; format: physicochemical
T. muris [4] = tested on: T. muris; design: species or system mice; conditions: mouse, in vivo, po, 100 mg/kg/day
A. ceylanicum [5] = experiment: in vivo efficacy in A. ceylanicum-infected hamsters; conditions: 100 mg/kg/day for three days, oral
whipworms = experiment: whipworm motility recovery after drug removal; format: cell-based; conditions: 60 μM for 24 h, motility recorded 4 and 24 h after removal
In short: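 Adult T. muris harvested 35 days post-inoculation from Stat6−/− mice, one worm per well in RPMI 1640 (pH 7.2) with 5% FBS, penicillin, streptomycin and amphotericin, at 37 °C and 5% CO2. Worms were exposed to test compound for 24 h, washed, and moved to fresh drug-free medium. Motility inhibition was scored relative to DMSO (0%) after exposure and again 4 and 24 h later.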

MDR1-MDCK II cells = conditions: MDCK-MDR1
HepG2 cells = experiment: HepG2 MTT viability assay; conditions: read-out: HEPG2 cells CC50 μM (95% CI) 24 h; MTT viability, 24 h

SMILES: CN1CCCN(C(=O)c2cccc(-c3ccc(/C=C4/C(=O)Nc5ccc(Cl)cc54)o3)c2)CC1 [CX-6258]
- worm motility inhibition (in words) (T. muris [1]; adult T. muris, 30 μM (Figure 1)): excellent inhibition
- motility inhibition (T. muris [1]; adult T. muris, 30 μM, relative to DMSO controls): 100%
- IC50 (T. muris [1]; read-out: T. muris IC50 μM (95% CI) 24 h, 24 h): 17.8 µM
- IC50 (T. muris [1]; read-out: T. muris IC50 μM (95% CI) 48 h, 48 h): 14.7 µM
- IC50 (A. ceylanicum [2]; read-out: A. ceylanicum IC50 μM (95% CI) 24 h, 24 h): 31.6 µM
- IC50 (A. ceylanicum [2]; read-out: A. ceylanicum IC50 μM (95% CI) 48 h, 48 h): 5.5 µM
- kinase inhibition PIM-3 (PIM-3): over 80%
- kinase inhibition AAK1 (AAK1): over 80%
- kinase inhibition MYLK4 (MYLK4): over 80%
- kinase inhibition STK17A (STK17A): over 80%
- kinase inhibition GSG2 (haspin) (GSG2 (haspin)): over 80%
- kinase inhibition MAPK15 (ERK7) (MAPK15 (ERK7)): over 80%
- kinetic solubility μM ([3]; SGF (pH = 1.2)): 151 µM (≈ 69.8 µg/mL)
- kinetic solubility μg/mL ([3]; SGF (pH = 1.2)): 69.7 µg/mL (≈ 151 µM)
- times more soluble in SGF than in SIF ([3]; SGF pH 1.2 versus SIF pH 6.8): approximately 30 times
- kinetic solubility μM ([3]; SIF (pH = 6.8)): 5.05 µM (≈ 2.33 µg/mL)
- kinetic solubility μg/mL ([3]; SIF (pH = 6.8)): 2.33 µg/mL (≈ 5.04 µM)
- health, vitality and body weight of treated animals (T. muris [4]): did not affect the visually observed health and vitality of treated animals, nor were any changes in body weight
- reduction of egg number or worm burden (in words) (A. ceylanicum [5]): did not reduce egg number or worm burden
- recovery of whipworm motility after removing the drug (whipworms): no recovery in whipworm motility
- Rank Papp (MDR1-MDCK II cells): low
- mean Papp A to B (MDR1-MDCK II cells): 0.049 10^−6 cm/s
- mean Papp B to A (MDR1-MDCK II cells): 0.0897 10^−6 cm/s
- mean solution recovery % A to B (MDR1-MDCK II cells): 5.4%
- mean solution recovery % B to A (MDR1-MDCK II cells): 20.2%
- CC50 (HepG2 cells): 37.5 µM
